Measured values from ChEMBL document CHEMBL1139597, “Evaluation of 3-substituted arginine analogs as selective inhibitors of human nitric oxide synthase isozymes” (Bioorg Med Chem Lett, 2005).

Assays:
Nitric oxide synthase 1 = Nitric oxide synthase 1 (Homo sapiens, UniProt P29475); assay: Inhibitory concentration against human neuronal nitric oxide synthase expressed in Sf-9 cells
Outline: (§1)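 Recombinant human NOS isozyme produced in Sf-9 insect cells. Enzyme activity was followed as conversion of [¹⁴C]-L-Arg to [¹⁴C]-L-Cit, and IC50 was calculated from the concentration dependence of inhibition. Inhibitors were tested up to 1 mM.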

Nitric oxide synthase 3 = target: T1, Nitric oxide synthase 3 (Homo sapiens, UniProt P29474); assay: Inhibitory concentration against human endothelial nitric oxide synthase expressed in Sf-9 cells; outline: as §1
T1 sequence (P29474 whole entry): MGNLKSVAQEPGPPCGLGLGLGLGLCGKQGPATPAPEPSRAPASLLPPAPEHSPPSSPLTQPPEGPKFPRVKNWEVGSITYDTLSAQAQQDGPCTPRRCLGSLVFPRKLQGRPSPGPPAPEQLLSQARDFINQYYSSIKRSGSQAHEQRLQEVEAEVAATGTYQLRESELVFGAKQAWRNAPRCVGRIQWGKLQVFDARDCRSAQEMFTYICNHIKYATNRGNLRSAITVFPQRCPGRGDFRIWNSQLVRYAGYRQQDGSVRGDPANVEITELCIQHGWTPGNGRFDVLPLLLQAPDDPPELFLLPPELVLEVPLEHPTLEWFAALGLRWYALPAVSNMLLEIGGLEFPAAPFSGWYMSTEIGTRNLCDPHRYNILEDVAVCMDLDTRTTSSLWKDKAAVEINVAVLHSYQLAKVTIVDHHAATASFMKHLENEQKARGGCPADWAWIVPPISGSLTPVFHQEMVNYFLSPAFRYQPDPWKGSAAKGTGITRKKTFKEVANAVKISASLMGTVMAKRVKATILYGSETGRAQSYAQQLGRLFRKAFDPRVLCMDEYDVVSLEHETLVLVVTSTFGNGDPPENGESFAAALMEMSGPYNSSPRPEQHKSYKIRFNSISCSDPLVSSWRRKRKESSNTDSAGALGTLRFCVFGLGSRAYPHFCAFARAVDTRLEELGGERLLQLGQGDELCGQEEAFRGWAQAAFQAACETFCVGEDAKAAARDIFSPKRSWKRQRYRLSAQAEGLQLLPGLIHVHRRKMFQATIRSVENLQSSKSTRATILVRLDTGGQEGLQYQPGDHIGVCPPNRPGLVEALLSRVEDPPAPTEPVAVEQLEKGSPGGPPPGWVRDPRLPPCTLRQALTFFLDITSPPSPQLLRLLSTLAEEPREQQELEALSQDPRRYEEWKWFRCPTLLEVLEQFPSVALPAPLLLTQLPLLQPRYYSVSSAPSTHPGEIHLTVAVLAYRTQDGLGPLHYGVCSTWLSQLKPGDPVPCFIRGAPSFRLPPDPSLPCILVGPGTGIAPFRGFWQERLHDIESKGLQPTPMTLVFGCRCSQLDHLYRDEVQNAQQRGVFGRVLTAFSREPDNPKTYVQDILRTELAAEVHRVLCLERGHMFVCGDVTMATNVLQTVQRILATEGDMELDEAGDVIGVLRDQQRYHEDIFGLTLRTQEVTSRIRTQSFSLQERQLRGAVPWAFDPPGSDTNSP

[1] = target: Nitric oxide synthase, inducible (Homo sapiens, UniProt P35228); assay: Inhibitory concentration against human inducible nitric oxide synthase expressed in Sf-9 cells; outline: as §1
Chain of Nitric oxide synthase, inducible (P35228 whole entry): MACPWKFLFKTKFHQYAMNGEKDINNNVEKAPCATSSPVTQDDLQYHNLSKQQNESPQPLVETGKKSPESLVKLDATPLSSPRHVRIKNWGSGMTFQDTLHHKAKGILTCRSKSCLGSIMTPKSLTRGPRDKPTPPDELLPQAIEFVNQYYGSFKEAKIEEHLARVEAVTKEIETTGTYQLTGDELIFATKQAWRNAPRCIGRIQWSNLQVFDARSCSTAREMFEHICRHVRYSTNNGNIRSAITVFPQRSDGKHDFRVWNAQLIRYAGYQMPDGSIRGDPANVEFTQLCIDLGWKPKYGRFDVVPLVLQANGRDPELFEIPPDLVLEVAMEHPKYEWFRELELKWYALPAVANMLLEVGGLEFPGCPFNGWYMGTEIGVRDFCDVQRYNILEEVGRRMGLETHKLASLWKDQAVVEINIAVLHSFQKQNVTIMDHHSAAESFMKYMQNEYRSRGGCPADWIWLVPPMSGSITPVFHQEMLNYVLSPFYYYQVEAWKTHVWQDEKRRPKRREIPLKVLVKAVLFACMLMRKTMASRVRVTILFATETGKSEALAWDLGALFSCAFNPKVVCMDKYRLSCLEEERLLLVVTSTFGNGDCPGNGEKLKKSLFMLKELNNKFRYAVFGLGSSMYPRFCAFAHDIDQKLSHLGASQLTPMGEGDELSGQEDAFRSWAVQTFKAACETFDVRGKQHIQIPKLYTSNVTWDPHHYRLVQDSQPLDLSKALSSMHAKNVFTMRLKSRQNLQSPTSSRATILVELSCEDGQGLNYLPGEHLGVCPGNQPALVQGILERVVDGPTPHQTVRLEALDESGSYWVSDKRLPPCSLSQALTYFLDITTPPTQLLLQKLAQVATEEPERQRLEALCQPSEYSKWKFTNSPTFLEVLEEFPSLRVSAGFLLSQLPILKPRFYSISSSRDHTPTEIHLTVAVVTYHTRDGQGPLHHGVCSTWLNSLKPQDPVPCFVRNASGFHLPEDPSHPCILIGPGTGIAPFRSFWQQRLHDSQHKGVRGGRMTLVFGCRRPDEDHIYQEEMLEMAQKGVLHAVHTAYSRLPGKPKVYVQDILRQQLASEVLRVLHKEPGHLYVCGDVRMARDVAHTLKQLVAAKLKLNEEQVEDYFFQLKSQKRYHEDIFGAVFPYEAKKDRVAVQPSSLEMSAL

Chain of Nitric oxide synthase 1 (P29475 whole entry): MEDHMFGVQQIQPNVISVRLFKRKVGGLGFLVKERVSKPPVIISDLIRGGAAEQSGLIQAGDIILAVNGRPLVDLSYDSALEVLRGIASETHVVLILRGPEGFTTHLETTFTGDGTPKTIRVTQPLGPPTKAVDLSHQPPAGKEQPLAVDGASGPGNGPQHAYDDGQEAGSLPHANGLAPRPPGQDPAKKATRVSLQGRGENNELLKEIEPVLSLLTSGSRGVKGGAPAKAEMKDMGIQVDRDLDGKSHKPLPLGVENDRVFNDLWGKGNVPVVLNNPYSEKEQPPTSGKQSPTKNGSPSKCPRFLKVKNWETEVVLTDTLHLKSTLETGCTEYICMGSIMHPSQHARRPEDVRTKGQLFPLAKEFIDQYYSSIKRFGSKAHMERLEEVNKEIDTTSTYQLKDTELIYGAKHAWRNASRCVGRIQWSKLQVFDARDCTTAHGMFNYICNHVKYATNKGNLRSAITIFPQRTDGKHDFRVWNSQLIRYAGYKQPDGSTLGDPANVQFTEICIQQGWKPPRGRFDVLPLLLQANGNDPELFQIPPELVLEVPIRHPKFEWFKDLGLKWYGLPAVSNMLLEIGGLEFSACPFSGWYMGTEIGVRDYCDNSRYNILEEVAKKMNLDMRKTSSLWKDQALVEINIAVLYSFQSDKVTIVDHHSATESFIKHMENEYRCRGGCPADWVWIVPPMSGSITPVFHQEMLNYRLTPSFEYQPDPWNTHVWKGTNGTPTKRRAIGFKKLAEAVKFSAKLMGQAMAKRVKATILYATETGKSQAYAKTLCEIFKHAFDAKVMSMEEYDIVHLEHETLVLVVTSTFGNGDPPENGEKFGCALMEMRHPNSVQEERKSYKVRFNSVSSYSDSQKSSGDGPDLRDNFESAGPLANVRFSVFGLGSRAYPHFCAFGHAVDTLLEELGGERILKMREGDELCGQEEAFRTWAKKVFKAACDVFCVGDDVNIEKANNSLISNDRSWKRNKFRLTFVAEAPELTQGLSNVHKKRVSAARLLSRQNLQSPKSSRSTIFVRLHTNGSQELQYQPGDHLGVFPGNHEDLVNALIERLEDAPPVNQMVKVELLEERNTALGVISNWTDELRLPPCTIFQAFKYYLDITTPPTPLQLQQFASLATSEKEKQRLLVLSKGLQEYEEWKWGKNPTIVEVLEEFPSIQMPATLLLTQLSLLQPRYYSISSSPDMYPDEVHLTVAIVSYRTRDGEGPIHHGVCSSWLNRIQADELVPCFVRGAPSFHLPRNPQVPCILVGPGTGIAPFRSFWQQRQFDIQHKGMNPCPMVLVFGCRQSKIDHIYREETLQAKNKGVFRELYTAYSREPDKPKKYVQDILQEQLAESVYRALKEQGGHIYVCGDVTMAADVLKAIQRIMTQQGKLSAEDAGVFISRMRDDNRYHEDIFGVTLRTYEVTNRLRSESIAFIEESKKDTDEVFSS

Structure (SMILES) | IC50 (Nitric oxide synthase 1) [µM] | IC50 (Nitric oxide synthase 3) [µM] | IC50 [1] [µM]
CCC[C@@H](CCN=C(N)SC)[C@H](N)C(=O)O | 500 | > 1000 | 370
CC(=N)NCC[C@@H](C)[C@H](N)C(=O)O | > 1000 | > 1000 | > 1000
CSC(=N)NCCC[C@H](N)C(=O)N[C@@H](Cc1ccccc1)C(=O)O | 36 | > 1000 | 3.9
CC(=N)NCCC[C@H](N)C(=O)O [L-NIO] | – | 6 | 4
